Test results taken from ChEMBL document CHEMBL3244411, “A new warfarin metabolite: structure and function” (J Med Chem, 1978).
Calls of active or inactive are those of the source.

Experiments:
[1] = Activity at cytochrome P450 in PCN-induced rat liver microsomes treated with (R)-warfarin at 0.15 mmol measured under basic conditions by LC-UV analysis in presence of cumene hydroperoxide; type: ADME
Procedure, shortened: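 PCN-induced rat liver microsomes (PCN 100 mg/kg/day ip in corn oil for 3 days; killed 24 h after last dose): 200 mL of microsomes at 2.0 mg protein/mL in TES-MgCl2 buffer pH 7.4, with (R)-warfarin sodium 1.5 × 10^-4 mol. Shaken 5 min at 37 °C, then started with cumene hydroperoxide 1.6 × 10^-4 mol, re-added at 10 min, stopped at 30 min on ice. Product collected by preparative C18 LC.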

[2] = Activity at cytochrome P450 in rat liver microsomes treated with (S)-warfarin at 3 umol measured under basic conditions by LC-UV analysis in presence of NADPH; type: ADME
Procedure, shortened: (§1)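 Male Wistar rat hepatic microsomes, 8.0 mg protein in 4.0 mL 0.01 M TES-0.002 M MgCl2, pH 7.4. Enantiopure warfarin sodium 1.0 mg (3.0 × 10^-6 mol) with an NADPH-generating system (NADP 1.25 μmol, glucose 6-phosphate 62.1 μmol). Preincubated 1.0 min at 37 °C, started with G6P dehydrogenase 5.0 units, stopped after 10 min by filtration. Metabolites separated and quantified by LC against external standards.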

[3] = Activity at cytochrome P450 in phenobarbital-induced rat liver microsomes treated with (S)-warfarin at 3 umol measured under basic conditions by LC-UV analysis in presence of NADPH; type: ADME
Procedure, shortened: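 Phenobarbital induction: 100 mg/kg/day ip in saline for 3 days, microsomes isolated 24 h after the last dose. Incubation in 4.0 mL 0.01 M TES-0.002 M MgCl2, pH 7.4, with warfarin sodium 1.0 mg (3.0 × 10^-6 mol), NADP 1.25 μmol, glucose 6-phosphate 62.1 μmol and 8.0 mg microsomal protein. Preincubated 1.0 min at 37 °C, started with G6P dehydrogenase 5.0 units, stopped after 10 min by filtration. Metabolites quantified by LC against external standards.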

[4] = Drug metabolism in phenobarbital-induced rat liver microsomes assessed as cytochrome P450-mediated 4-hydroxy-3-(3-oxo-1-phenyl-1-butenyl)-2H-1-benzopyran-2-one metabolite formation at 3 umol measured per nmol of CYP450 under acidic conditions by LC-UV analysis in presence of cumene hydroperoxide; type: ADME
Procedure, shortened: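 Phenobarbital-induced rat liver microsomes (100 mg/kg/day ip for 3 days) with 8.0 mg protein and warfarin sodium 3.0 × 10^-6 mol in 4.0 mL TES–MgCl2 buffer, pH 7.4, at 37 °C. No NADPH generating system; started with cumene hydroperoxide 3.3 × 10^-5 mol and stopped after 5 min. Products quantified by LC against external standards.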

[5] = Drug metabolism in PCN-induced rat liver microsomes assessed as cytochrome P450-mediated 4-hydroxy-3-(3-oxo-1-phenyl-1-butenyl)-2H-1-benzopyran-2-one metabolite formation at 0.15 mmol measured per nmol of CYP450 under acidic conditions by LC-UV analysis in presence of cumene hydroperoxide; type: ADME
Procedure, shortened: (§2)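 Liver microsomes from PCN-induced rats (100 mg/kg/day ip in corn oil for 3 days), 200 mL at 2.0 mg protein/mL in TES–MgCl2, pH 7.4, with (R)-warfarin sodium 1.5 × 10^-4 mol. Preincubated 5 min at 37 °C with shaking, started with cumene hydroperoxide 1.6 × 10^-4 mol, given a second equal addition at 10 min, stopped at 30 min on ice. Product isolated by preparative C18 LC.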

[6] = Drug metabolism in PCN-induced rat liver microsomes assessed as cytochrome P450-mediated 4-oxo-3-(3-oxo-1-phenylbut-1-enyl)-4H-chromen-2-olate metabolite formation at 0.15 mmol measured under basic conditions by LC-UV analysis in presence of cumene hydroperoxide; type: ADME; procedure, shortened: as §2
[7] = Drug metabolism in rat liver microsomes assessed as cytochrome P450-mediated 4-hydroxy-3-(3-oxo-1-phenyl-1-butenyl)-2H-1-benzopyran-2-one metabolite formation measured for 10 mins by LC-UV analysis; type: ADME
Procedure, shortened: (§3)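 Time course with (S)-warfarin in uninduced rat liver microsomes (cytochrome P-450 1.0 nmol/mg protein; protein 2 mg/mL) at 37 °C and pH 7.4. NADPH-supported TES–MgCl2 incubation, with products quantified by LC. Single determination from a pool of five rats.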

[8] = Drug metabolism in rat liver microsomes assessed as cytochrome P450-mediated 4'-hydroxywarfarin metabolite formation measured for 10 mins by LC-UV analysis; type: ADME; procedure, shortened: as §3
[9] = Drug metabolism in rat liver microsomes assessed as cytochrome P450-mediated 6-hydroxywarfarin metabolite formation measured for 10 mins by LC-UV analysis; type: ADME; procedure, shortened: as §3
[10] = Drug metabolism in rat liver microsomes assessed as cytochrome P450-mediated 7-hydroxywarfarin metabolite formation measured for 10 mins by LC-UV analysis; type: ADME; procedure, shortened: as §3
[11] = Drug metabolism in rat liver microsomes assessed as cytochrome P450-mediated 4-hydroxy-3-(3-oxo-1-phenyl-1-butenyl)-2H-1-benzopyran-2-one metabolite formation measured after 10 mins by LC-UV analysis; type: ADME; procedure, shortened: as §3
[12] = Drug metabolism in rat liver microsomes assessed as cytochrome P450-mediated 4'-hydroxywarfarin metabolite formation measured after 10 mins by LC-UV analysis; type: ADME; procedure, shortened: as §3
[13] = Drug metabolism in rat liver microsomes assessed as cytochrome P450-mediated 6-hydroxywarfarin metabolite formation measured after 10 mins by LC-UV analysis; type: ADME; procedure, shortened: as §3
[14] = Drug metabolism in rat liver microsomes assessed as cytochrome P450-mediated 7-hydroxywarfarin metabolite formation measured after 10 mins by LC-UV analysis; type: ADME; procedure, shortened: as §3
[15] = Activity at cytochrome P450 in rat liver microsomes treated with (S)-warfarin measured for 10 mins by LC-UV analysis; type: ADME; procedure, shortened: as §1
[16] = Activity at cytochrome P450 in rat liver microsomes treated with (R)-warfarin measured for 10 mins by LC-UV analysis; type: ADME; procedure, shortened: as §1
[17] = system: Salmonella typhimurium; assay: Mutagenicity in Salmonella typhimurium TA98 by Ames test in presence of liver microsomes; type: toxicity, organism-based; conditions: salmonella enterica subsp. enterica serovar typhimurium
[18] = system: Salmonella typhimurium; assay: Mutagenicity in Salmonella typhimurium TA100 by Ames test in presence of liver microsomes; type: toxicity, organism-based; conditions: salmonella enterica subsp. enterica serovar typhimurium
[19] = system: Salmonella typhimurium; assay: Mutagenicity in Salmonella typhimurium TA1535 by Ames test in presence of liver microsomes; type: toxicity, organism-based; conditions: salmonella enterica subsp. enterica serovar typhimurium
[20] = system: Salmonella typhimurium; assay: Mutagenicity in Salmonella typhimurium TA1537 by Ames test in presence of liver microsomes; type: toxicity, organism-based; conditions: salmonella enterica subsp. enterica serovar typhimurium
[21] = system: Liver microsome; assay: Drug metabolism in rat liver microsomes by LC-UV analysis; type: ADME
[22] = Activity at cytochrome P450 in PCN-induced rat liver microsomes treated with (R)-warfarin at 0.15 mmol measured under acidic conditions by LC-UV analysis in presence of cumene hydroperoxide; type: ADME; procedure, shortened: as §2
[23] = Activity at cytochrome P450 in rat liver microsomes treated with (S)-warfarin at 3 umol measured under acidic conditions by LC-UV analysis in presence of NADPH; type: ADME
Procedure, shortened: (§4)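 Male Wistar rat liver microsomes, uninduced or phenobarbital-induced (100 mg/kg/day ip in saline for 3 days, harvested 24 h after the last dose). Per 4.0 mL of 0.01 M TES–0.002 M MgCl2, pH 7.4: (R)- or (S)-warfarin sodium 3.0 × 10^-6 mol, NADP 1.25 µmol, glucose 6-phosphate 62.1 µmol, 8.0 mg protein. Preincubated 1.0 min at 37 °C, started with yeast G6P dehydrogenase (5.0 units), stopped by filtration after 10 min. Products quantified by LC against external standards.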

[24] = Activity at cytochrome P450 in phenobarbital-induced rat liver microsomes treated with (S)-warfarin at 3 umol measured under acidic conditions by LC-UV analysis in presence of NADPH; type: ADME; procedure, shortened: as §4
[25] = system: Rattus norvegicus; assay: Anticoagulant activity in rat plasma at 100 mg/kg, ip measured after 12 hrs by one-stage clotting assay; type: functional, organism-based; design: dose 100 mg/kg
Procedure, shortened: (§5)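 Six rats per group given 100 mg/kg ip, as sodium salt in saline or as free acid in corn oil. At 12 h, rats were anesthetized and blood drawn from the posterior vena cava into 3.8% trisodium citrate; plasma was taken at 2000g for 10 min. Clotting measured by one-stage fibrometer assay, and individual factors by a published method. Controls received vehicle or racemic warfarin sodium at 10 mg/kg ip.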

[26] = system: Rattus norvegicus; assay: Antagonism of extrinsic coagulation factor-2 synthesis in rat plasma at 100 mg/kg, ip measured after 12 hrs; type: functional, organism-based; design: dose 100 mg/kg; procedure, shortened: as §5
[27] = system: Rattus norvegicus; assay: Antagonism of extrinsic coagulation factor-7 synthesis in rat plasma at 100 mg/kg, ip measured after 12 hrs; type: functional, organism-based; design: dose 100 mg/kg; procedure, shortened: as §5
[28] = system: Rattus norvegicus; assay: Antagonism of extrinsic coagulation factor-10 synthesis in rat plasma at 100 mg/kg, ip measured after 12 hrs; type: functional, organism-based; design: dose 100 mg/kg; procedure, shortened: as §5
[29] = system: Rattus norvegicus; assay: Antagonism of intrinsic coagulation factor-8 synthesis in rat plasma at 100 mg/kg, ip measured after 12 hrs; type: functional, organism-based; design: dose 100 mg/kg; procedure, shortened: as §5
[30] = system: Rattus norvegicus; assay: Antagonism of intrinsic coagulation factor-9 synthesis in rat plasma at 100 mg/kg, ip measured after 12 hrs; type: functional, organism-based; design: dose 100 mg/kg; procedure, shortened: as §5
[31] = system: Rattus norvegicus; assay: Effect on fibrinogen level in rat plasma at 100 mg/kg, ip measured after 24 hrs; type: functional, organism-based; design: dose 100 mg/kg
[32] = system: Rattus norvegicus; assay: Toxicity in ip dosed rat; type: organism-based; conditions: in vivo
[33] = system: Salmonella typhimurium; assay: Mutagenicity in Salmonella typhimurium TA98 by Ames test; type: toxicity, organism-based; conditions: salmonella enterica subsp. enterica serovar typhimurium
[34] = system: Salmonella typhimurium; assay: Mutagenicity in Salmonella typhimurium TA100 by Ames test; type: toxicity, organism-based; conditions: salmonella enterica subsp. enterica serovar typhimurium
[35] = system: Salmonella typhimurium; assay: Mutagenicity in Salmonella typhimurium TA1535 by Ames test; type: toxicity, organism-based; conditions: salmonella enterica subsp. enterica serovar typhimurium
[36] = system: Salmonella typhimurium; assay: Mutagenicity in Salmonella typhimurium TA1537 by Ames test; type: toxicity, organism-based; conditions: salmonella enterica subsp. enterica serovar typhimurium

CC(=O)/C=C(\c1ccccc1)c1c(O)oc2ccccc2c1=O
metabolite_detected: Drug metabolism [1] | Drug metabolism [2] | Drug metabolism [3]

CC(=O)C[C@H](c1ccccc1)c1c(O)c2ccccc2oc1=O
metabolite_notdetected: Drug metabolism [11]
0.15 nmol/min: Drug metabolism [4]
0.423 nmol/min: Drug metabolism [5]
metabolite_detected: Drug metabolism [6] | Drug metabolism [7] | Drug metabolism [8] | Drug metabolism [9] | Drug metabolism [10] | Drug metabolism [12] | Drug metabolism [13] | Drug metabolism [14]

CC(=O)CC(c1ccccc1)c1c(O)c2ccccc2oc1=O (stereo unspecified) [WARFARIN]
Non-toxic: Activity [17] | Activity [18] | Activity [19] | Activity [20] | Activity [32] | Activity [33] | Activity [34] | Activity [35] | Activity [36]
metabolite_detected: Drug metabolism [15] | Drug metabolism [16] | Drug metabolism [22] | Drug metabolism [23] | Drug metabolism [24]
inactive: Activity [25] | inhibition [26] | inhibition [27] | inhibition [28] | inhibition [29] | inhibition [30] | Activity [31]
metabolite_notdetected: Drug metabolism [21]
